Results: article PMC6727982 (ACS chemical neuroscience, 2019)
Like-named read-outs stand apart in the source and are kept apart here. Blank lines part the entries; values can stand above or below the molecule they belong to.

Experiments:
[1] = system: GluN1/GluN2A/GluN2A (2A/2A); assay: Inhibition of diheteromeric 2A/2A receptors; format: cell-based; settings: wild-type 2A/2A, 1 μM compound
How it was run: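 Xenopus laevis stage VI oocytes injected with 5–10 ng receptor cRNA and kept at 15 °C in Barth's medium. Two-electrode voltage clamp run 2–7 days later at room temperature, holding −40 mV, in 90 mM NaCl, 1 KCl, 10 HEPES, 0.5 BaCl2, 0.01 EDTA, pH 7.4. Test compound (20 mM DMSO stock; final DMSO 0.05–0.5%) co-applied with 100 μM glutamate/100 μM glycine. Response given as % of response to agonists alone.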

[2] = target: human GluN1/GluN2B receptors (Homo sapiens, UniProt Q05586+Q13224); format: cell-based; settings: for %control at 1 μM, mean (99% CI), GluN2B: 1 μM compound, percent of maximal response to 100 μM glutamate/glycine; for IC50: n = 6−12
Sequence of human GluN1/GluN2B receptors (Q13224 27-1484, other chains not shown): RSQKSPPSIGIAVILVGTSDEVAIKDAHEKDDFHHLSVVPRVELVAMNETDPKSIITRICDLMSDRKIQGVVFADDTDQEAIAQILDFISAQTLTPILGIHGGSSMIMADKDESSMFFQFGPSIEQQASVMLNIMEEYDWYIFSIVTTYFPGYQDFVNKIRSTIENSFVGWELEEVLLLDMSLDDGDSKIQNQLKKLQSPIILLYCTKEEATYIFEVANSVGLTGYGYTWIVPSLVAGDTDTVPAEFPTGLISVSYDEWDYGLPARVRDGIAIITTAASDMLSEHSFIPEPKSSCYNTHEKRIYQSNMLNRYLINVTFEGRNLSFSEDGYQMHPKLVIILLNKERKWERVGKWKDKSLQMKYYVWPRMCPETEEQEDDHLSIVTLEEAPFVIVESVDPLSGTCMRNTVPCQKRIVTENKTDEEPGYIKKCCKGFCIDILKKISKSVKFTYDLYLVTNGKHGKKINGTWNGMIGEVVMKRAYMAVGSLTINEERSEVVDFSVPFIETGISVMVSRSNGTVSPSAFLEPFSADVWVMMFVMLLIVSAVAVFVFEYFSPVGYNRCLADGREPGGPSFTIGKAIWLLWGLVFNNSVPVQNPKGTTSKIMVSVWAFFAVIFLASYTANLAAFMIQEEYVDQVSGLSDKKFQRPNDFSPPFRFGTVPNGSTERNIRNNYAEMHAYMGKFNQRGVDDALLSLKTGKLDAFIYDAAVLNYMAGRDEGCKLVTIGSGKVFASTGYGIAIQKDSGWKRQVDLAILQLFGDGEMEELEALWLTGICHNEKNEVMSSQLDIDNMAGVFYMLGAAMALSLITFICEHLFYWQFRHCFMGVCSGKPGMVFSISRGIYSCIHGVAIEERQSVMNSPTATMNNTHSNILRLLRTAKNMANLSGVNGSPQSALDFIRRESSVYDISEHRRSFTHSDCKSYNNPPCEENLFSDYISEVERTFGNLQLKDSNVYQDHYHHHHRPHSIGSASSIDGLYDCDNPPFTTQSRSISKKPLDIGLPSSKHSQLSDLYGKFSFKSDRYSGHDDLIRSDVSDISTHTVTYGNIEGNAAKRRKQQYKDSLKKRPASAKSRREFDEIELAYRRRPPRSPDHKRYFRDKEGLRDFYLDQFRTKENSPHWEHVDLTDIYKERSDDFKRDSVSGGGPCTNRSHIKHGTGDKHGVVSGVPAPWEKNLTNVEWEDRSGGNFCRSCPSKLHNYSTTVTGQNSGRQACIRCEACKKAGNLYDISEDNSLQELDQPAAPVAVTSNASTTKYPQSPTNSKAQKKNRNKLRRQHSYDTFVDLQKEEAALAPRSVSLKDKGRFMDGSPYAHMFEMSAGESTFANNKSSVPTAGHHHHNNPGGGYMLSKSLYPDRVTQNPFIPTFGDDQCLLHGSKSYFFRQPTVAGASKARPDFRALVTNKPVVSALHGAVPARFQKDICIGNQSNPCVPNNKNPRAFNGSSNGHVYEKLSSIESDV

[3] = LogD by shake-flask method with 18F-labeled tracers; format: physicochemical; settings: pH 7.4
GluN2B subunit [4] = assay: In vitro autoradiography in NHP brain sections; format: binding; settings: self-blocking 13 10 μM
How it was run: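 Brain sections (20 μm) preincubated 20 min in 50 mM Tris-HCl pH 7.4 at room temperature, then incubated 60 min at room temperature with 18F-labelled test compound (37 kBq/mL, 1.58 nM). Self-block: 30 min pretreatment with unlabelled test compound (10 μM, 0.1% DMSO, 1% ethanol in buffer), then cold-buffer wash. Washed, dried, exposed to imaging plates overnight. Regional signal (gray value/unit area) expressed as a ratio to forebrain white matter.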

GluN2B subunit [5] = target: GluN2B subunit (Rattus norvegicus, UniProt P35439+Q00960); assay: In vitro autoradiography in rat brain sections; format: binding
Sequence of GluN2B subunit (Rattus norvegicus, UniProt P35439+Q00960) (Q00960 27-1482, other chains not shown): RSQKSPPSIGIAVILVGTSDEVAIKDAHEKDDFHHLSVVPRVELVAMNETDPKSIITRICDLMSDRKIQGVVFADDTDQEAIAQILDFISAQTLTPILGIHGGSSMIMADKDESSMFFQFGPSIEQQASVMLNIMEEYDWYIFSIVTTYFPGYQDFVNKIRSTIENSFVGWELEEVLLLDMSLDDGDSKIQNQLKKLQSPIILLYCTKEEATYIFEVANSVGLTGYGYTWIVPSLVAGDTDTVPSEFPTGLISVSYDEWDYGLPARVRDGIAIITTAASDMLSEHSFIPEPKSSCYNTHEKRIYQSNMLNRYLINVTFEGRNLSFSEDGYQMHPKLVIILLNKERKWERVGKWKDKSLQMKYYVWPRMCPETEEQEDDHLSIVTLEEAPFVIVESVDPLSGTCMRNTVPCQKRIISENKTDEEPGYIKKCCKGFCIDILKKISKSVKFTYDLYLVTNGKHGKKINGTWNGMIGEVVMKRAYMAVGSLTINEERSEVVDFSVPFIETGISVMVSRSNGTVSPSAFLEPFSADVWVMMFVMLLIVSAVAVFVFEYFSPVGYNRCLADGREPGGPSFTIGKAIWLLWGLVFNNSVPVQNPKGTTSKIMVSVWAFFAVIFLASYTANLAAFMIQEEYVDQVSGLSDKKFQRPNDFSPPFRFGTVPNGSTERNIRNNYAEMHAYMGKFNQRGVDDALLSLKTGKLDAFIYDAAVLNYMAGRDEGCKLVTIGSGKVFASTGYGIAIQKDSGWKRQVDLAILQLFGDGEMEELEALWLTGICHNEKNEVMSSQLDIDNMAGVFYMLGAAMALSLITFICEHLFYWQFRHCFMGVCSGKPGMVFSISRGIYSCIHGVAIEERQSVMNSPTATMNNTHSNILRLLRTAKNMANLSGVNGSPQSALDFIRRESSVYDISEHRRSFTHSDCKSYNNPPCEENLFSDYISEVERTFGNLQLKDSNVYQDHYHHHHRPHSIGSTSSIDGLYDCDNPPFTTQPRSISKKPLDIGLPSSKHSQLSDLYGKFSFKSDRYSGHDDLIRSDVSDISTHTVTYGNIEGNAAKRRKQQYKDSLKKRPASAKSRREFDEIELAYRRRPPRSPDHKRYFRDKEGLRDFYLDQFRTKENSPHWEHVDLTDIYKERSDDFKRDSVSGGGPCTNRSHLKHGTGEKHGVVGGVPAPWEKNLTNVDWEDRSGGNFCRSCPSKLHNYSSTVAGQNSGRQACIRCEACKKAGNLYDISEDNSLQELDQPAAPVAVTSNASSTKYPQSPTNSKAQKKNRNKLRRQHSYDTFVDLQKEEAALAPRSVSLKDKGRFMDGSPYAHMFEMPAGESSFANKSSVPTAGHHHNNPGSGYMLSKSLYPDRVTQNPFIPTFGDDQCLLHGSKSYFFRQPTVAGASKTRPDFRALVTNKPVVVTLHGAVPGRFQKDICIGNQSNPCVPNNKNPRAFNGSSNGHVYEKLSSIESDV

[6] = Radiometabolite analysis in mice; format: in vivo; settings: ICR mice, 15 min post injection, n = 2
How it was run: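 Female CD1 (ICR) mice (8 weeks, 23–27 g) received tracer IV via tail vein and were killed at 15 min. Plasma was deproteinized with ice-cold CH3CN, and brain was homogenized in ice-cold CH3CN, with repeated centrifugation at 4 °C. Supernatants were spiked with unlabelled reference and run on C18 radioHPLC (CH3CN/H2O 55/45, 5 mL/min). Fractions were gamma-counted; parent % = parent counts/total counts × 100.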

[7] = Whole body ex vivo biodistribution in mice
How it was run: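 Female CD1 (ICR) mice (8 weeks, 23–27 g) were injected via tail vein with tracer, 740 kBq/100 μL saline containing 5% ethanol. Animals were killed at 2, 10, 30 and 60 min. Organs were removed, weighed and gamma-counted. %ID/g of wet tissue (stomach as %ID/organ) was calculated against diluted aliquots of the injected dose, with decay correction.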

[8] = IC50, mean, 100 μM glutamate/glycine coapplied with increasing concentrations
[9] = pIC50, mean (95% CI), 100 μM glutamate/glycine
[10] = rat, self-blocking 13 10 μM, n = 3
[11] = remained high until 10 min post injection

SMILES: COc1cnc(OCc2cn(-c3ccc(Br)c(F)c3)nn2)nc1 [Compound 12, 2-((1-(4-Bromo-3-fluorophenyl)-1H-1,2,3-triazol-4-yl)methoxy)-5-methoxypyrimidine]
IC50 [2, 8]: 339 nM
IC50 [2, 9]: 282 nM

SMILES: COc1cnc(OCc2cn(-c3ccc(F)c(C)c3)nn2)nc1 [Compound 13, 2-((1-(4-Fluoro-3-methylphenyl)-1H-1,2,3-triazol-4-yl)methoxy)-5-methoxypyrimidine]
sensitivity of 2A/2A responses [1]: insensitive
%control at 1 μM, mean (99% CI), GluN2B [2]: 17 (11, 23) %
logD [3]: 2.89 ± 0.037

The remaining lines, values ahead:

sensitivity of 2A/2A responses [1]: insensitive
%control at 1 μM, mean (99% CI), GluN2B [2]: 13 (7, 19) %
IC50 [2, 8]: 19 nM
IC50 [2, 9]: 19.1 nM
logD [3]: 3.14 ± 0.037
SMILES: COc1cnc(OCc2cn(-c3ccc(F)c(Br)c3)nn2)nc1 [Compound 11, 2-((1-(3-Bromo-4-fluorophenyl)-1H-1,2,3-triazol-4-yl)methoxy)-5-methoxypyrimidine]

IC50 [2, 8]: 89 nM
IC50 [2, 9]: 75.9 nM
SMILES: COc1cnc(OCc2cn(-c3ccc(C)c(F)c3)nn2)nc1 [Compound 14, 2-((1-(3-Fluoro-4-methylphenyl)-1H-1,2,3-triazol-4-yl)methoxy)-5-methoxypyrimidine]

specific binding, caudate nucleus (GluN2B subunit [4]): 79%
specific binding, entorhinal cortex (GluN2B subunit [4]): 89%
specific binding, insular cortex (GluN2B subunit [4]): 82%
specific binding, putamen (GluN2B subunit [4]): 73%
specific binding, thalamus (GluN2B subunit [4]): 53%
specific binding, hippocampus (GluN2B subunit [4]; n = 3): 87%
reduction of uptake by self-blocking (GluN2B subunit [5]; rat brain sections, cold compound 13 10 μM): ~ 90%
specific binding, frontal cortex (GluN2B subunit [5]; [10]): 94%
specific binding, hippocampus (GluN2B subunit [5]; [10]): 94%
specific binding, striatum (GluN2B subunit [5]; [10]): 92%
specific binding, thalamus (GluN2B subunit [5]; [10]): 88%
logD [3]: 2.89
parent fraction in brain [6]: 56.6%
parent fraction in liver [6]: 5.1%
parent fraction in plasma [6]: 11.8%
bone uptake [7]: < 2 %ID/g
initial uptake in heart, lung, kidney, liver, and small intestine ([7]; 2 min postinjection): > 5 % ID/g
uptake in heart, lung, kidney, spleen, pancreas, and muscle ([7]; 60 min postinjection): < 0.6 % ID/g
brain uptake at 2 min (brain2min) ([7]; i.v., 2 min post injection): 3.60 % ID/g
brain uptake at 10 min ([7]; i.v., 10 min post injection): 0.72 %ID/g
brain uptake at 60 min ([7]; i.v., 60 min post injection): 0.018 % ID/g
liver uptake [7, 11]: 20.84 % ID/g
small intestine uptake [7, 11]: 39.15 % ID/g
SMILES: COc1cnc(OCc2cn(-c3ccc([18F])c(C)c3)nn2)nc1 [[^18F]13, 2-((1-(4-[^18F]fluoro-3-methylphenyl)-1H-1,2,3-triazol-4-yl)methoxy)-5-methoxypyrimidine]
